# Source: publication PMC2685098 (Nucleic Acids Research, 2009)
# Where a chain is given by its changes, count along the chain named. Where two headings read alike, the source gives them in different places.
# T1: AIRE-PHD1 Glu298Ala (Homo sapiens, UniProt O43918, E298A)
# T1 sequence (O43918 293-354 E298A): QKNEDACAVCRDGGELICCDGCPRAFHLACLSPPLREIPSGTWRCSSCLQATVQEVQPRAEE
# T2: AIRE-PHD1 Asp304Ala (Homo sapiens, UniProt O43918, D304A)
# T2 sequence (O43918 293-354 D304A): T1 sequence (O43918 293-354 E298A) with A6E, D12A
# T3: AIRE-PHD1 wild type (Homo sapiens, UniProt O43918)
# T3 sequence (O43918 293-354): T1 sequence (O43918 293-354 E298A) with A6E
# T4: AIRE-PHD1 Glu307Ala (Homo sapiens, UniProt O43918, E307A)
# T4 sequence (O43918 293-354 E307A): T1 sequence (O43918 293-354 E298A) with A6E, E15A
# T5: first PHD finger of autoimmune regulator (AIRE-PHD1), wild type (human, UniProt O43918 293-354)
# T5 sequence (looked up): T1 sequence (O43918 293-354 E298A) with A6E
# T6: AIRE-PHD1 Asp304Ala (human, UniProt O43918 293-354, Asp304Ala)
# T6 sequence (looked up): T1 sequence (O43918 293-354 E298A) with A6E, D12A
# T7: AIRE-PHD1 Glu298Ala (human, UniProt O43918 293-354, Glu298Ala)
# T7 sequence (looked up): T1 sequence (O43918 293-354 E298A)
# T8: AIRE-PHD1 Glu307Ala (human, UniProt O43918 293-354, Glu307Ala)
# T8 sequence (looked up): T1 sequence (O43918 293-354 E298A) with A6E, E15A
# B1: mutant histone H3 peptide (1-10) H3R8AK4me0 (peptide)
# peptide: ARTKQTAAKS
# B2: non-modified histone H3 tail peptide H3K4me0 (residues 1-10) (peptide)
# peptide: ARTKQTARKS
# Experiments:
# AIRE-PHD1 Glu298Ala [1] = biological target: T1, AIRE-PHD1 Glu298Ala; assay: Isothermal titration calorimetry; assay type: binding; conditions: AIRE-PHD1 Glu298Ala mutant, ITC 23°C, pH 7.2
# In short: (§1)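 Recombinant AIRE-PHD1 (Gln293–Glu354) point mutants, made by overlap-extension PCR and mass-verified by MALDI, at 40–85 μM in 20 mM phosphate, 150 mM NaCl, 2 mM β-mercaptoethanol, 50 μM ZnCl2, pH 7.2. Synthetic H3 1–10 peptides (0.54–2.5 mM) were injected 28–57 times at 15 min spacing, 23°C, stirring 307 rpm. Heats were corrected for dilution and fitted to a one-site model by nonlinear least squares. Run in duplicate.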
# AIRE-PHD1 Asp304Ala [2] = biological target: T2, AIRE-PHD1 Asp304Ala; assay: Isothermal titration calorimetry; assay type: binding; conditions: AIRE-PHD1 Asp304Ala mutant, ITC 23°C, pH 7.2
# In short: as §1
# AIRE-PHD1 wild type [3] = biological target: T3, AIRE-PHD1 wild type; conditions: AIRE-PHD1 wt, ITC; previous experiments; ref [22]; cited from earlier work
# AIRE-PHD1 Glu307Ala [4] = biological target: T4, AIRE-PHD1 Glu307Ala; assay: Isothermal titration calorimetry; assay type: binding; conditions: AIRE-PHD1 Glu307Ala mutant, ITC 23°C, pH 7.2
# In short: as §1
# AIRE-PHD1 wild type [5] = biological target: T3, AIRE-PHD1 wild type; assay: Isothermal titration calorimetry; assay type: binding; conditions: for ΔG / −TΔS: AIRE-PHD1 wt, ITC 23°C, pH 7.2, duplicate, ND = not detectable
# AIRE-PHD1 wild type [6] = biological target: T3, AIRE-PHD1 wild type; assay: Tryptophan fluorescence titration; assay type: binding
# GST-AIRE-PHD1 = assay: Peptide pull-down / in vitro binding assays; set-up: species or system human; conditions: in vitro: fluorescence titrations, ITC and peptide pull-down assays
# [7] = biological target: first PHD finger of autoimmune regulator (AIRE-PHD1), wild type (human) (UniProt O43918); assay: other fluorescence titration
# [8] = biological target: first PHD finger of autoimmune regulator (AIRE-PHD1), wild type (human) (UniProt O43918); assay: ITC
# [9] = biological target: T5, first PHD finger of autoimmune …; assay: ITC
# [10] = biological target: T5, first PHD finger of autoimmune …; assay: other fluorescence titration
# AIRE-PHD1 Asp304Ala [11] = biological target: T6, AIRE-PHD1 Asp304Ala; assay: ITC
# AIRE-PHD1 Glu298Ala [12] = biological target: T7, AIRE-PHD1 Glu298Ala; assay: ITC
# AIRE-PHD1 Glu307Ala [13] = biological target: T8, AIRE-PHD1 Glu307Ala; assay: ITC
# AIRE-PHD1 Asp304Ala [14] = biological target: T6, AIRE-PHD1 Asp304Ala; assay: other fluorescence titration
# AIRE-PHD1 Glu298Ala [15] = biological target: T7, AIRE-PHD1 Glu298Ala; assay: other fluorescence titration
# AIRE-PHD1 Glu307Ala [16] = biological target: T8, AIRE-PHD1 Glu307Ala; assay: other fluorescence titration
molecule,measurement,setting,value
C[C@H](N)C(=O)N[C@@H](CCCNC(=N)N)C(=O)N[C@H](C(=O)N[C@@H](CCCCN)C(=O)N[C@@H](CCC(N)=O)C(=O)N[C@H](C(=O)N[C@@H](C)C(=O)N[C@@H](CCCNC(=N)N)C(=O)N[C@@H](CCCCN)C(=O)N[C@@H](CO)C(=O)O)[C@@H](C)O)[C@@H](C)O [H3K4me0],ΔG,AIRE-PHD1 Glu298Ala [1],-5.9 ± 0.1 kcal/mol
same,ΔH,AIRE-PHD1 Glu298Ala [1],-7.2 ± 0.1 kcal/mol
same,−TΔS,AIRE-PHD1 Glu298Ala [1],1.3 ± 0.1 kcal/mol
same,ΔG,AIRE-PHD1 Asp304Ala [2],-5.2 ± 0.4 kcal/mol
same,ΔH,AIRE-PHD1 Asp304Ala [2],-5.3 ± 0.4 kcal/mol
same,−TΔS,AIRE-PHD1 Asp304Ala [2],0.1 ± 0.4 kcal/mol
same,ΔG,AIRE-PHD1 wild type [3],-7.1 ± 0.1 kcal/mol
same,ΔH,AIRE-PHD1 wild type [3],-9.3 ± 0.1 kcal/mol
same,−TΔS,AIRE-PHD1 wild type [3],2.2 ± 0.1 kcal/mol
same,ΔG,AIRE-PHD1 Glu307Ala [4],-5.9 ± 0.1 kcal/mol
same,ΔH,AIRE-PHD1 Glu307Ala [4],-6.7 ± 0.1 kcal/mol
same,−TΔS,AIRE-PHD1 Glu307Ala [4],0.7 ± 0.1 kcal/mol
C[C@H](N)C(=O)N[C@@H](CCCNC(=N)N)C(=O)N[C@H](C(=O)N[C@@H](CCCCN)C(=O)N[C@@H](CCC(N)=O)C(=O)N[C@H](C(=O)N[C@@H](C)C(=O)N[C@@H](C)C(=O)N[C@@H](CCCCN)C(=O)N[C@@H](CO)C(=O)O)[C@@H](C)O)[C@@H](C)O [H3R8AK4me0],ΔG,AIRE-PHD1 wild type [5],-5.8 ± 0.3 kcal/mol
same,−TΔS,AIRE-PHD1 wild type [5],1.6 ± 0.3 kcal/mol
C[C@H](N)C(=O)N[C@@H](CCCNC(=N)N)C(=O)N[C@H](C(=O)N[C@@H](CCCCN)C(=O)N[C@@H](CCC(N)=O)C(=O)N[C@H](C(=O)N[C@@H](C)C(=O)N[C@@H](CCCNC(=N)N)C(=O)N[C@@H](CCCCN)C(=O)N[C@@H](COP(=O)(O)O)C(=O)O)[C@@H](C)O)[C@@H](C)O [H3S10Ph K4me0],Kd,AIRE-PHD1 wild type [6],7.6 ± 1.2 µM
same,Kd,AIRE-PHD1 wild type [5],24.7 ± 0.2 µM
same,ΔG,AIRE-PHD1 wild type [5],-6.3 ± 0.1 kcal/mol
same,−TΔS,AIRE-PHD1 wild type [5],3.3 ± 0.1 kcal/mol
"H3R2me2asK4me0: H3 1-10 peptide, asymmetric di-methylation of R2",AIRE-PHD1 binding (in words),GST-AIRE-PHD1,strongly reduced AIRE-PHD1 binding
"histone H3 peptide (1-10) mono-methylated at R2, H3R2me1K4me0",Kd,[7],248 µM
same,Kd,[8],199 µM
same,dH,[8],-4.6 kcal/mol
"histone H3 peptide (1-10) phosphorylated at S10, H3S10PhK4me0",Kd,[7],7.6 µM
same,Kd,[8],24.7 µM
B1,Kd,[9],55.9 µM
same,dH,[9],-7.3 ± 0.3 kcal/mol
same,Kd,[10],52.8 ± 4.9 µM
B2,Kd,AIRE-PHD1 Asp304Ala [11],123 ± 6.7 µM
same,dH,AIRE-PHD1 Asp304Ala [11],-5.3 ± 0.4 kcal/mol
same,Kd,AIRE-PHD1 Glu298Ala [12],43.4 ± 0.5 µM
same,dH,AIRE-PHD1 Glu298Ala [12],-7.2 ± 0.1 kcal/mol
same,Kd,AIRE-PHD1 Glu307Ala [13],40.6 ± 0.5 µM
same,dH,AIRE-PHD1 Glu307Ala [13],-6.7 ± 0.1 kcal/mol
same,Kd,AIRE-PHD1 Asp304Ala [14],80 µM
same,Kd,AIRE-PHD1 Glu298Ala [15],28.1 ± 2.1 µM
same,Kd,AIRE-PHD1 Glu307Ala [16],19 ± 2.4 µM
